According to PubChem BioAssay AID493089 (Broad Institute, 2011):
Values joined by “and” are separate entries in the source; they are usually repeats but may differ in a detail not shown here. Equal entries are not always repeated. Records with an inconclusive call do not appear. Active and inactive are the calls of the source.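 How the source made its calls: active means fitted half-maximal dose no more than ten times the top valid dose tested, with signal falling; inconclusive means flat curve at 30 to 70% inhibition, or poor fit; inactive means the rest, including rising signal.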

Tested on: C. albicans CaCi-2 + fluconazole growth, Alamar Blue, 48 h
Experiment: Candida CaCi-2 inhibition under fluconazole co-treatment – CaCi-2 isolate, dry powder retest, set 2, confirmation (AID 493089)
Conditions: not given
Outline: (§1)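 Material: fluconazole-resistant Candida albicans clinical isolate CaCi-2. Times: 48 h compound exposure, 37 °C, 90% humidity, 2 h dye. Signal: Alamar Blue fluorescence, Ex 544 nm, Em 590 nm. Measure: relative growth, signal decrease as inhibition.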
Molecule `CC1CCN(C(=O)Cn2c3ccc(F)cc3c3nc4n(c(=O)c32)CCCS4)CC1` has an AC50 of 2.74 µM. `O=c1c2[nH]c3ccccc3c2nc2n1CCS2` showed an AC50 of 10.5 µM. `O=C(Cn1c2ccc(F)cc2c2nc3n(c(=O)c21)CCS3)N1CCCC1` gave an AC50 of 0.583 µM. Molecule `CC1CCN(C(=O)Cn2c3ccccc3c3nc4n(c(=O)c32)CCS4)CC1` has an AC50 of 5.13 µM. With `O=C(Cn1c2ccc(F)cc2c2nc3n(c(=O)c21)CCS3)N1CCCCCC1` the AC50 was 1.49 µM. Molecule `COC(=O)Cn1nc(-c2ccccc2)c2ccccc21` has an AC50 of 2.89 µM. `CCN(CC)C(=O)Cn1c2ccc(F)cc2c2nc3n(c(=O)c21)CCS3` showed an AC50 of 0.645 µM. With `O=C(Cn1c2ccc(F)cc2c2nc3n(c(=O)c21)CCS3)N1CCCCC1` the AC50 was 0.628 µM. Molecule `O=C(Cn1c2ccccc2c2nc3n(c(=O)c21)CCS3)N1CCCCC1` has an AC50 of 2.15 µM. With `O=c1c2[nH]c3ccc(F)cc3c2nc2n1CCS2` the AC50 was 3.41 µM. Work on `O=C(Cn1c2ccccc2c2nc3n(c(=O)c21)CCS3)N1CCOCC1` yielded an AC50 of 3.57 µM. `COC(=O)Cn1nc(-c2ccc(C)cc2)c2ccccc21` gave an AC50 of 12 µM. In the case of `CCN(CC)C(=O)Cn1c2ccccc2c2nc3n(c(=O)c21)CCS3`, the AC50 is reported as 1.74 µM and 2.3 µM. For `O=C(Cn1c2ccccc2c2nc3n(c(=O)c21)CCS3)N1CCCC1`, the AC50 was 1.1 µM and 3.52 µM. With `COc1ccc(NC(=O)Cn2c3ccccc3c3nc4n(c(=O)c32)CCS4)cc1` the AC50 was 3.02 µM.

Tested on: not listed separately
Experiment: as above
Conditions: C. albicans CaCi-2 + fluconazole growth, Alamar Blue, 48 h; at 1.2 µM (top of the series)
Outline: as §1
For `COc1ccc2c(c1)c1nc3n(c(=O)c1n2CC(=O)N1CCC(C)CC1)CCS3`, the activity change, negative = inhibition was -8.53% (inactive).

Same assay, conditions: C. albicans CaCi-2 (fluconazole-resistant clinical isolate) + fluconazole growth, Alamar Blue, 48 h; at 12 µM (top of the series)
For `O=C(Cn1c2ccccc2c2nc3n(c(=O)c21)CCS3)NCCc1ccc(Cl)cc1`, the activity change, negative = inhibition was -24.6% (inactive). In the case of `O=C(Cn1c2ccccc2c2nc3n(c(=O)c21)CCCS3)c1ccc(F)cc1`, the activity change, negative = inhibition is reported as -21.3% (inactive). With `O=C(O)Cn1nc(-c2ccccc2)c2ccccc21` the activity change, negative = inhibition was -10.3% (inactive). With `COC(=O)Cn1c(-c2ccccc2)nc2ccccc21` the activity change, negative = inhibition was -10.6% (inactive). With `N#Cc1cccc(N2CCN(C(=O)c3ccc(Cl)cc3)CC2)n1` the activity change, negative = inhibition was -7.37% (inactive).
